Assay results reported in ChEMBL document CHEMBL1821581, “Synthesis, antiproliferative activities and in vitro biological evaluation of novel benzofuransulfonamide derivatives” (Bioorg Med Chem Lett, 2011).

Assays:
HeLa = experiment: Antiproliferative activity against human HeLa cells after 48 hrs by MTT assay; format: functional, cell-based
Procedure, shortened: (§1)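 Cells seeded at 2000/well, cultured 24 h, then exposed to compounds 48 h. MTT (10 mg/mL stock, 10 µL/well) added for 2.5 h at 37 °C; supernatant removed, DMSO added 15–20 min, absorbance read at 570 nm. IC50 reported as mean of three independent experiments.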

HepG2 = experiment: Antiproliferative activity against human HepG2 cells after 48 hrs by MTT assay; format: functional, cell-based; settings: HepG2, 48 h; procedure, shortened: as §1
NCI-H460 [1] = experiment: Antiproliferative activity against human NCI-H460 cells after 48 hrs by MTT assay; format: functional, cell-based; settings: NCI-H460, 48 h; procedure, shortened: as §1
PC-3 = experiment: Antiproliferative activity against human PC3 cells after 48 hrs by MTT assay; format: functional, cell-based; settings: PC-3, 48 h; procedure, shortened: as §1
NCI-H460 [2] = experiment: Induction of apoptosis in human NCI-H460 cells at 2.5 uM after 48 hrs using annexin V-FITC and propidium iodine staining by flow cytometric analysis (reference value: 3.82%); format: functional
NCI-H460 [3] = experiment: Induction of apoptosis in human NCI-H460 cells at 10 uM after 48 hrs using annexin V-FITC and propidium iodine staining by flow cytometric analysis (reference value: 3.82%); format: functional

Row | IC50 (HeLa) [µM] | IC50 (HepG2) [µM] | IC50 (NCI-H460 [1]) [µM] | IC50 (PC-3) [µM] | SMILES | Activity (NCI-H460 [2]) [%] | Activity (NCI-H460 [3]) [%]
1 | 18.8 | 31.2 | 15.6 | 13.5 | Cc1c(C(=O)c2ccccc2)oc2ccc(NC(=O)c3ccc(F)cc3)cc12 |  | 
2 | 10.6 | 24.1 | 34.8 | 38.2 | Cc1c(C(=O)c2ccccc2)oc2ccc(NS(=O)(=O)c3ccc(F)cc3)cc12 |  | 
3 | > 40 | > 40 | > 40 | > 40 | CC(=O)Nc1ccc2oc(C(=O)c3ccccc3)c(C)c2c1 |  | 
4 | 12.2 | 5.68 | 8.89 | 15.9 | CCOC(=O)c1oc2ccc(NS(=O)(=O)c3ccc(F)cc3)cc2c1C |  | 
5 | 15.4 | 32.2 | 22.6 | 22.1 | Cc1c(C(=O)c2ccccc2)oc2ccc(S(=O)(=O)Nc3ccc(F)cc3)cc12 |  | 
6 | 9.37 | 7.53 | 4.13 | 8.56 | CCOC(=O)c1oc2ccc(S(=O)(=O)Nc3ccc(F)cc3)cc2c1C | 33.88 | 41.09
